The source of these data is ChEMBL document CHEMBL1687709 (Antimicrob Agents Chemother, 2008).

Type in all cases: ADME, organism-based
Data set [1] in a line: Cmax in HIV-infected patient at 480 mg/m2, po administered every 12 hrs for 6 weeks co-administered with 120 mg/m2 of ritonavir and saquinavir. Conditions: human, in vivo. Also noted: route oral. In outline:
(§1)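 Step 2 SQV 750 mg/m2 q12h was added by week 4 when LPV IQ was <15. A second 12-h intensive PK study ran after 2 weeks of SQV plus LPV/r (week 6), with plasma predose and at 1, 2, 3, 6 and 12 h. HPLC-UV at 212 nm (LPV 0.100–40, SQV 0.050–20 μg/ml). Noncompartmental AUC, Cmax, Tmax and C12h.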

Data set [2] can be described thus: AUC in HIV-infected patient at 480 mg/m2, po administered every 12 hrs for 6 weeks co-administered with 120 mg/m2 of ritonavir and saquinavir. The following applies: human, plasma. In short, it runs like this:
as §1

Data set [3] in a line: Plasma concentration in HIV-infected patient at 480 mg/m2, po administered every 12 hrs for 6 weeks co-administered with 120 mg/m2 of ritonavir and saquinavir measured 12 hrs after last dose. The following applies: human. In outline:
as §1

Data set [4] in a line: Tmax in HIV-infected patient at 480 mg/m2, po administered every 12 hrs for 6 weeks co-administered with 120 mg/m2 of ritonavir and saquinavir. Conditions: human, in vivo. In short, it runs like this: as §1
The nature of data set [5]: Cmax in HIV-infected patient at 400 mg/m2, po administered every 12 hrs for 2 weeks co-administered with 120 mg/m2 of ritonavir. Also noted: route oral. The following applies: human, in vivo, in the assay text read “100 mg/m2 of ritonavir” for “120 mg/m2 of ritonavir”. In outline:
(§2)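 Treatment-experienced HIV-infected children and adolescents. Without NNRTI: LPV/r 400/100 mg/m2 q12h. With NNRTI: 480/120 mg/m2 q12h. Given as gel capsule or liquid. After 2 weeks, a 12-h intensive PK study followed an observed dose, no standardized meal. Plasma (EDTA) was drawn predose and at 1, 2, 3, 6 and 12 h. LPV was measured by HPLC-UV at 212 nm (range 0.100–40 μg/ml). Noncompartmental AUC, Cmax, Tmax, C12h and CL/F.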

A short description of data set [6]: Plasma concentration in HIV-infected patient at 400 mg/m2, po administered every 12 hrs for 2 weeks co-administered with 120 mg/m2 of ritonavir measured 12 hrs after last dose. The following applies: human, in the assay text read “100 mg/m2 of ritonavir” for “120 mg/m2 of ritonavir”. In outline: as §2
The nature of data set [7]: AUC in HIV-infected patient at 400 mg/m2, po administered every 12 hrs for 2 weeks co-administered with 120 mg/m2 of ritonavir. The following applies: human, plasma, in the assay text read “100 mg/m2 of ritonavir” for “120 mg/m2 of ritonavir”. In short, it runs like this: as §2
Data set [8] in a line: Tmax in HIV-infected patient at 400 mg/m2, po administered every 12 hrs for 2 weeks co-administered with 120 mg/m2 of ritonavir. Conditions: human, in vivo, in the assay text read “100 mg/m2 of ritonavir” for “120 mg/m2 of ritonavir”. In short, it runs like this:
as §2

A short description of data set [9]: Clearance in HIV-infected patient at 400 mg/m2, po administered every 12 hrs for 2 weeks co-administered with 120 mg/m2 of ritonavir. The following applies: human, in vivo, in the assay text read “100 mg/m2 of ritonavir” for “120 mg/m2 of ritonavir”. In short, it runs like this: as §2

Broadly, the Cmax is the maximum level reached in the sampled fluid or tissue. Usually AUC stands for concentration integrated over time. As a reminder, the Tmax is the time at which the peak concentration occurs. For the compound `CC(C)(C)NC(=O)[C@@H]1C[C@@H]2CCCC[C@@H]2CN1C[C@@H](O)[C@H](Cc1ccccc1)NC(=O)[C@H](CC(N)=O)NC(=O)c1ccc2ccccc2n1`, the Cmax in data set [1] amounted to 3600 ng/mL. In addition, the AUC in data set [2] was 33700 ng·h/mL. Further, in data set [3], the concentration at 12 h was determined as 1820 ng/mL. Moreover, in data set [4], the Tmax was 3 h.

A word on the CL/F: it is clearance divided by bioavailability, as obtained after extravascular dosing. Turning to `Cc1cccc(C)c1OCC(=O)N[C@@H](Cc1ccccc1)[C@@H](O)C[C@H](Cc1ccccc1)NC(=O)[C@H](C(C)C)N1CCCNC1=O` [LOPINAVIR], in data set [5], the Cmax came to 17200 ng/mL. Also, in data set [6], the concentration at 12 h turned out to be 8800 ng/mL. In data set [7], the AUC was 157 µg·h/mL. Further, the Tmax in data set [8] stood at 3 h. In data set [9], the CL/F was 43 mL/min.
